Screening results deposited in PubChem BioAssay by several laboratories.
hERG rescue = shields human hERG channel from block by proarrhythmic agents. Q12809. CHO-hERG, FluxOR thallium flux, dofetilide IC70 present. activation (rescue from dofetilide block), less the hit threshold, % at 10 µM. 310,000 tested, 0.51% active;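 active = activation above the mean of controls blocked by dofetilide plus 5 SD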;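 note: thallium influx through hERG after potassium depolarization seen as dye fluorescence rise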
AI-2 QS modul = modulates the Vibrio harveyi AI-2 quorum sensing system; Vibrio harveyi JMH597 AI-2 luminescence/OD600 ratio, 9 h; active compounds read low; strain lacks LuxN and CqsS sensors; 0 = neutral-control median; activity change, % at 7.5 µM; 300,000 tested, 0.4% active; in the data active = activity change below about -75%, passing the limit was not always enough;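 note: luminescence divided by OD600 gain over 9 h not by final OD600 alone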
Mot1-301 SUMO = blocks SUMOylation pathway, rescuing yeast Mot1-301 growth; growth rescue, % at 18.8 µM; 320,000 tested, 1% active; S. cerevisiae Mot1-301 growth rescue, ATP luminescence, 38.5C; percent above DMSO median, 100 means doubled; AID 2716;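 active = every valid replicate shows activation above 250% relative to neutral control wells; inactive = the rest, any valid replicate at or below 250%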;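 note: OY570 slx delta 5 strain wells were the positive control but not used for scaling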
KCNQ1 act = potentiates or activates the human KCNQ1 potassium channel; CHO-K1 KCNQ1, thallium flux FluxOR fluorescence; active compounds read high; B-score at 10 µM; 310,000 tested, 0.35% active; AID 2648;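 active = fluorescence ratio B-score, a plate-corrected score, at least three library SD, with initial intensity B-score within 5 SD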
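Medium – assay buffer, equal DMSO in all wells · Material – CHO-K1 cell line with stable KCNQ1 potassium channel expression · Signal – kinetic FluxOR thallium fluorescence, 10-s 1-Hz baseline, 110-s post-stimulus read · Compound – single concentration per compound, DMSO matched to controls · Schedule – 37 °C overnight plating, 90-min dark dye load, 20-min compound pretreatment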
KCNQ1 inh = human KCNQ1 channel inhibition; B-score at 10 µM; 310,000 tested, 1.3% active; CHO-K1 KCNQ1, FluxOR thallium flux fluorescence; active compounds read high; P51787;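 active = compounds whose thallium flux B-score, printed positive for inhibition, exceeds three library SD while starting fluorescence stays within three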;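 note: channel opened by potassium depolarization with thallium stimulus after 20 min compound exposure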
Cl transport mod = modulators of human KCC2 chloride dependent transport | 190,000 tested, 2.2% active | B-score of Tl+ flux slope (higher = more flux/activation; lower = inhibition) at 10 µM | KCC2 cells, thallium flux FluoZin-2 fluorescence | AID 1456;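 active = thallium flux slope and its plate-corrected score both differing from the plate sample mean at a set confidence after two filtering rounds, in either direction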;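 note: slope of fluorescence scaled to starting intensity during 10 to 20 s after thallium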
Target sequence (Q9H2X9 whole entry, looked up): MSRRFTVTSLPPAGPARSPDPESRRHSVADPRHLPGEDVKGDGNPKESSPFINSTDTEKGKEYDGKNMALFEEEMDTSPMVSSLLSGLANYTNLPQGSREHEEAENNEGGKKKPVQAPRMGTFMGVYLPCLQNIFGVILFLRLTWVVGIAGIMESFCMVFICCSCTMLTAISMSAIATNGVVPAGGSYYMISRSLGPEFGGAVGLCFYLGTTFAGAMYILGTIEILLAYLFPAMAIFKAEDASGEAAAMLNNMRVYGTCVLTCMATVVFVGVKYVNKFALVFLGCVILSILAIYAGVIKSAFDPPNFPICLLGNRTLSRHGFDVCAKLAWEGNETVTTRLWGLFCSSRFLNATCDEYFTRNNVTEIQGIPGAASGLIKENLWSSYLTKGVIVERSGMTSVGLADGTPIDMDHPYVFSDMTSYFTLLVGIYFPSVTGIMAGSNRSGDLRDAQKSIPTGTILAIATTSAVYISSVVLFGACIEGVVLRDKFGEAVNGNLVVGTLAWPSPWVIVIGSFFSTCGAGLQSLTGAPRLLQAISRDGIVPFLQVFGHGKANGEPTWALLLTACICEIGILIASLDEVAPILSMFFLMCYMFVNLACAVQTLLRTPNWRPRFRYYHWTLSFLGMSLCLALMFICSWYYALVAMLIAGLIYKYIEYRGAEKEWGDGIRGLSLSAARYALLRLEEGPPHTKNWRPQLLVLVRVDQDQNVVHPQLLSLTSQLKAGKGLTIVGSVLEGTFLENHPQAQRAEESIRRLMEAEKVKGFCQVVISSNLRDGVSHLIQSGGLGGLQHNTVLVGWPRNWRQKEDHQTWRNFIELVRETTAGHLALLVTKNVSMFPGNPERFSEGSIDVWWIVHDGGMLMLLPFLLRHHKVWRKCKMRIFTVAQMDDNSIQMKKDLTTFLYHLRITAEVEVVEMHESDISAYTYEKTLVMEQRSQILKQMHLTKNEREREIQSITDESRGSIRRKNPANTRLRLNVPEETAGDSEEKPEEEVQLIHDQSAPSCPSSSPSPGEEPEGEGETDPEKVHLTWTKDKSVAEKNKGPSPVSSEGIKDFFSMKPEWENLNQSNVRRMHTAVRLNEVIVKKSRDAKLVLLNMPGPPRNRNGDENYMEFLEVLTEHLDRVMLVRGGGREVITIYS
Yeast Mot1 SUMO = yeast SUMO pathway inhibition in dose response | shares compounds with Mot1-301 SUMO | S. cerevisiae Mot1-301 galactose growth, ATP luminescence, 24 h; -100 = growth of slx-deleted rescue strain | growth activity, percent, % at 42 µM | 2,300 tested, under 10 active;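 active = Signal drops as the depositor expects, and the fitted half-maximal dose is no more than ten times the top valid tested dose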;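 note: more negative values mean stronger growth rescue toward the control strain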
* = called active by the depositor; i = inactive; · = no result given; + = active, no number. Compounds with a hit are over-represented: about 4.2% of the library has one in this group of screens.

SMILES | hERG rescue | AI-2 QS modul | Mot1-301 SUMO | KCNQ1 act | KCNQ1 inh | Cl transport mod | Yeast Mot1 SUMO
CCCCNC(=O)Cn1c(=O)oc2cc(S(=O)(=O)N3CC(C)CC(C)C3)ccc21 (stereo not given) | -12 | 2 | -4 | i | i | · | ·
Cc1ccc(S(=O)(=O)N(CC(=O)O)Cc2ccccc2)cc1 | -2 | 8 | 17 | i | i | 0.011 | ·
COC(=O)c1cc(Cl)c(NC(=O)C(C)C)cc1OC | -12 | 15 | 661* | i | i | 1.1 | 0
COc1ccc(-c2csc(NC(=O)c3ccccc3Br)c2C(=O)O)cc1 | -11 | 66 | 67 | i | i | · | ·
COc1ccc(NC(=O)c2cc(-c3cc(OC)c(OC)c(OC)c3)nc3ccccc23)cc1OC | -9 | 36 | -6 | i | i | · | ·
COc1ccc(NS(=O)(=O)c2ccc(Cl)c(N)c2)cc1Br | -16 | 16 | 0 | i | i | -0.029 | ·
COCc1cc(C)n(CC(=O)Nc2cc(C)cc(C)c2)c(=O)c1C#N | -4 | 4 | 436 | i | i | 0.025 | ·
Cc1cc(S(=O)(=O)N2CCCC(N3CCOCC3)C2)c(C)cc1Cl (stereo not given) | -4 | 19 | 421* | i | i | · | 0
C=CCNC(=O)NC(=O)COC(=O)CCCSc1nc2ccccc2[nH]1 | -9 | 31 | 612* | i | i | · | 0
Cc1ccc(CNC(=O)CCn2cc(-c3ccc(C)cc3)nc2CCN)cc1 | · | · | + | · | · | · | 0
COc1ccc(-c2cc(C(=O)Nc3cc(C)on3)c3ccccc3n2)c(OC)c1 | -11 | 15 | -9 | i | i | · | ·
Cc1ccccc1CC(=O)N1CCCC(CNC(=O)c2ccc(F)cc2)C1 (stereo not given) | -9 | 19 | -8 | i | i | · | ·
COc1ccc(CN2CC(C(=O)N3CC(C)CC(C)C3)CC2=O)cc1 (stereo not given) | -8 | 12 | -14 | i | i | · | ·
COc1cccc2[nH]c3c(N4CCC5(CC4)OCCO5)ncnc3c12 | -9 | 1 | 10 | i | i | 0.49 | ·
Cc1c(C(=O)NC(C)c2ccc(-n3ccnc3)cc2)cccc1[N+](=O)[O-] (stereo not given) | -7 | 27 | 407* | i | i | · | 0
COc1ccc(C(=O)CC(=O)C(=O)Nc2ccc(C)c(Cl)c2)cc1 | 17* | 58 | 918* | 9* | i | · | 1
CC(=O)CSc1ncnc2sc3c(c12)CCCC3 | -10 | 3 | 712* | i | i | 2.2 | 0
COc1ccc(NC(=O)c2cc(S(=O)(=O)Nc3ccc(OC)cc3)cs2)cc1 | -13 | 10 | 527* | i | i | -0.099 | 0
CN1CC(=O)N(CC(=O)Nc2cccc3ccccc23)C1=O | · | · | -3 | · | · | · | ·
CC(C(=O)Nc1ccccc1-c1ccccc1)N1CCN(C(=O)c2ccccc2)CC1 (stereo not given) | -17 | 14 | 439 | i | i | -0.1 | ·
N#Cc1ccc(/C=C/C(=O)c2ccco2)cc1 | -6 | 4 | 718* | i | i | 0.031 | -1
CCN(C(=O)Cn1nc(C)c([N+](=O)[O-])c1C)c1c(N)n(Cc2ccccc2)c(=O)[nH]c1=O | -17 | 24 | 376* | i | i | · | 1
O=C(COC(=O)c1cc(S(=O)(=O)N2CCCC2)ccc1O)Nc1ccc(S(=O)(=O)N2CCOCC2)cc1 | -10 | 18 | -14 | i | i | 0.91 | ·
Cc1ccc(S(=O)(=O)NCC(C)n2cncn2)cc1 (stereo not given) | -2 | 15 | 533* | i | i | · | 1
CC(=O)N/C(=C\c1ccccc1)C(=O)OCc1cccc(S(=O)(=O)N(C)C)c1 | -5 | 6 | -13 | i | i | · | ·
SMILES | hERG rescue | AI-2 QS modul | Mot1-301 SUMO | KCNQ1 act | KCNQ1 inh | Cl transport mod | Yeast Mot1 SUMO
COc1ccccc1NC(=O)COC(=O)CC(C)(C)CC1=NS(=O)(=O)c2ccccc2N1 | -11 | 17 | 396* | i | i | · | 0
CCc1ccc(CN(C)C(=O)CCc2nnc(COc3ccccc3)o2)cc1 | -13 | 18 | -5 | i | i | -1.3 | ·
O=C(c1cc(-c2ccc(Cl)cc2)n(-c2ccc(Cl)cc2)n1)N1CCOCC1 | -19 | 13 | 399* | i | i | · | 0
Cn1c(NCc2ccco2)nc2c1c(=O)n(Cc1ccc(Cl)cc1)c(=O)n2C | -6 | -8 | + | i | i | 0.45 | 1
O=C(Nc1ccccc1)Nc1cccc2ccccc12 | -7 | 23 | -27 | i | i | -0.05 | ·
O=C(NNC(=S)NC(=O)c1cccs1)c1ccc(O)cc1 | -18 | -34 | -12 | i | i | · | ·
COC(CNS(=O)(=O)c1ccc(S(=O)(=O)NC2CC2)cc1)OC | -8 | 8 | -16 | i | i | · | ·
COc1cccc(/C=C/C(=O)OCC(=O)Nc2ccc(Cl)cn2)c1 | 5.8* | 20 | 760* | i | i | -0.25 | 0
CC1CC(C)CN(S(=O)(=O)c2ccc3c(c2)CC(=O)N3)C1 (stereo not given) | · | · | -2 | · | · | · | ·
Cc1cc(CNC(=O)C2CCC(=O)N(Cc3ccccc3F)C2)on1 (stereo not given) | -7 | 30 | 654* | i | i | · | 1
Cc1ccc(C(C(=O)Nc2ccc3c(c2)OCO3)N(C)C(=O)/C=C\c2ccc3c(c2)OCO3)cc1 (stereo not given) | -3 | 23 | 383* | i | i | 0.088 | 0
Cc1ccccc1NC(=O)/C=C/c1cccs1 | -15 | 16 | 18 | i | i | · | ·
CCOC(=O)c1c(COc2ccccc2)oc2ccc(O)cc12 | -9 | · | 13 | i | i | · | ·
CC(=O)Nc1ccc(S(=O)(=O)N(C)CC(=O)Nc2ccc(Br)cc2F)cc1 | -7 | 13 | 513* | i | i | · | 0
Cc1c(C(=O)N2CCN(CC(=O)Nc3ccccc3Cl)CC2)oc2ccc(Br)cc12 | · | · | 5 | · | · | · | ·
Cc1cccc(OCc2nnc(SCC(=O)O)n2-c2ccccc2)c1 | -4 | 11 | + | i | i | · | 1
Cc1c(Cl)c([N+](=O)[O-])nn1CC(=O)NC12CC3CC(CC(C3)C1)C2 | -2 | 5 | 952* | i | i | -0.00035 | 0
c1ccc(-c2nc(N3CCOCC3)c3ccccc3n2)nc1 | -7 | 9 | 481* | i | i | -1.1 | -1
CCCN(CC(=O)Nc1ccccc1OC)Cc1c(O)ccc2ccccc12 | -2 | 53 | -13 | i | i | · | ·
Cc1cccc(N(CC(=O)NC2CCCCC2)C(=O)c2c(C)noc2C)c1 | -3 | 13 | -3 | i | i | · | ·
